In test [1] the test system is L1210. The test can be described thus: Compound was evaluated for its impact on spermine levels after 48 hr at concentration 500 uM. The class given is functional, Mus musculus.
Test [2] concerns L1210. Put plainly: Compound was evaluated for its impact on spermidine levels after 48 hr at concentration 100 uM. It is filed as functional, Mus musculus.
For test [3], the system named is L1210. Put plainly: Compound was evaluated for its impact on spermidine levels after 48 hr at concentration 500 uM. It is filed as functional, Mus musculus.
Test [4] deals with L1210. Put plainly: Compound was evaluated for its impact on spermine […] levels after 48 hr at concentration 100 uM. The class given is functional, Mus musculus. In a few lines:
(§1)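 L1210 suspension cultures were grown in RPMI-1640 with 10% NuSerum, 2% HEPES-MOPS and 1 mM aminoguanidine (37 °C, 5% CO2). Log-phase cells were treated for 48 h, then washed twice in cold RPMI-1640 and pelleted. Pellets were extracted with 0.6 N perchloric acid, and supernatants were held at −20 °C until HPLC. Polyamine levels are given as % of untreated controls.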

The test system of test [5] is L1210. Put plainly: Compound was evaluated for its impact on putrescine (Put) levels after 48 hr at concentration 500 uM. The class given is functional, Mus musculus.
Test [6] deals with L1210. The test can be described thus: Inhibition of radiolabeled spermidine uptake into L1210 cells in vitro. The class given is functional, cell-based, Mus musculus.
Test [7] has as its system L1210. Put plainly: Compound was evaluated for its impact on putrescine (Put) levels after 48 hr at concentration 100 uM. The class given is functional, Mus musculus.
Test [8] has as its system L1210. Put plainly: In vitro inhibition of L1210 growth after 48 hours. It is filed as functional, cell-based. As to conditions: Mus musculus, L1210, 48 h. An outline of the steps: (§2)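 Log-phase L1210 cultures (0.5–1.0 × 10^5 cells/mL) treated with analogue diluted in sterile water and filter-sterilized. After 48 h, cells were reseeded and grown a further 48 h for the 96 h point. Cells counted by Coulter counter. % growth = (treated − inoculum)/(untreated − inoculum) × 100.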

The subject of test [9] is L1210. The test can be described thus: In vitro inhibition of L1210 growth after 96 hours. As to conditions: Mus musculus, L1210, 96 h. It is filed as functional, cell-based. In a few lines: as §2
Test [10] deals with T1, Ornithine decarboxylase (Mus musculus) (UniProt P00860).
T1 sequence (whole entry): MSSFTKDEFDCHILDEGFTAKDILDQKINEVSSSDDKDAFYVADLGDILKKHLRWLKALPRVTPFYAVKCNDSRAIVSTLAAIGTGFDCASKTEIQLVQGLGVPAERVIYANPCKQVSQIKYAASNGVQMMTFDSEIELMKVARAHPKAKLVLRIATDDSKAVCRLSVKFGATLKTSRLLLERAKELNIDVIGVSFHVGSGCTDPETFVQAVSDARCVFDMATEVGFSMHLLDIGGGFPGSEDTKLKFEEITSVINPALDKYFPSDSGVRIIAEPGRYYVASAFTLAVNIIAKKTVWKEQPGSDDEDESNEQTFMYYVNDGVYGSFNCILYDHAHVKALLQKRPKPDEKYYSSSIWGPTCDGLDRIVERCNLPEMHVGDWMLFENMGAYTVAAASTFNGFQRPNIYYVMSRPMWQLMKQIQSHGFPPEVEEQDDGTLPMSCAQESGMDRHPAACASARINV
Put plainly: Inhibition of ornithine decarboxylase (ODC) activity. The class given is functional. Also on record: concentration or dose not given beside the values.

The target in test [11] is T2, S-adenosylmethionine decarboxylase proenzyme 1 (Mus musculus) (UniProt P0DMN7).
T2 sequence (whole entry): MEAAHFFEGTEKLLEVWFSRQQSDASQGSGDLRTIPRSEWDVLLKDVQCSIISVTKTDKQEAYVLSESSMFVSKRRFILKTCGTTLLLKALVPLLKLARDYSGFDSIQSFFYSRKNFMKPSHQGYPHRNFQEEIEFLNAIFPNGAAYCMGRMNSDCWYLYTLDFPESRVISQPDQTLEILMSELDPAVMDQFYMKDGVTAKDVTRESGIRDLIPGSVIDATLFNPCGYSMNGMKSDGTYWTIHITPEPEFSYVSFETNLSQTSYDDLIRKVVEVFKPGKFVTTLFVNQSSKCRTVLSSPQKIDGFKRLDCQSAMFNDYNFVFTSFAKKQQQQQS
The test can be described thus: Inhibition of S-Adenosyl-methionine decarboxylase (AdoMetDC) activity. It is filed as functional. Also on record: concentration or dose not given beside the values.

In test [12] the target is Spermidine/spermine N(1)-acetyltransferase (SAT) (Mus musculus) (UniProt Q6P8J2+P48026). The test can be described thus: […] spermidine/spermine N1-Acetyltransferase (SSAT) activity. The class given is functional. Also on record: concentration or dose not given beside the values.
Chain of Spermidine/spermine N(1)-acetyltransferase (SAT) (Mus musculus) (P48026 whole entry, looked up): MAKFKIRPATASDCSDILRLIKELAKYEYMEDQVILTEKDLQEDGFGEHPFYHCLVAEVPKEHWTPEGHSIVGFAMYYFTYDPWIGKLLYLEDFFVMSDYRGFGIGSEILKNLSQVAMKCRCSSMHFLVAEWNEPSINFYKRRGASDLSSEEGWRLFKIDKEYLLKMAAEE
Chain of Spermidine/spermine N(1)-acetyltransferase (SAT) (Mus musculus) (Q6P8J2 whole entry, looked up): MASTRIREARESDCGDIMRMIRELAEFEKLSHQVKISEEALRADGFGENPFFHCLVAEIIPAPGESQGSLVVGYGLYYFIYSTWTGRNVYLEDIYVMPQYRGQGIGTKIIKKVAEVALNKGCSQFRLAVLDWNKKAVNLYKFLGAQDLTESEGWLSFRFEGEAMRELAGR
Test [13] has as its system L1210. The test can be described thus: Compound level in L1210 cells after 48 hours of incubation at initial concentration of 500 uM is expressed as nmol/10e6 cells. The class given is functional, Mus musculus. Also on record: unit: nmol/10^6 cells.
The subject of test [14] is L1210. The test can be described thus: Compound was evaluated for its impact on spermine levels after 48 hr at concentration 100 uM. The class given is functional, Mus musculus.
The subject of test [15] is L1210. The test can be described thus: Compound level in L1210 cells after 48 hours of incubation at initial concentration of 100 uM is expressed as nmol/10e6 cells. The class given is functional, Mus musculus. Also on record: unit: nmol/10^6 cells.
In test [16] the test system is L1210. The test can be described thus: Compound was evaluated for its impact on spermine […] levels after 48 hr at concentration 500 uM. It is filed as functional, Mus musculus. An outline of the steps: as §1
In test [17] the test system is L1210. Put plainly: Compound level in L1210 cells after 48 hours of incubation at initial concentration of 30 uM is expressed as nmol/10e6 cells. It is filed as functional, Mus musculus. An outline of the steps: (§3)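 Murine L1210 leukemia cells were kept in logarithmic growth as a suspension in RPMI-1640 with 10% NuSerum, 2% HEPES-MOPS buffer and 1 mM aminoguanidine, at 37 °C under 5% CO2. Log-phase cells were exposed to the analogue for 48 h. Intracellular analogue content is reported per 10^6 cells.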

For test [18], the system named is L1210. Put plainly: Compound was evaluated for its impact on spermine levels after 48 hr at concentration 30 uM. It is filed as functional, Mus musculus. An outline of the steps:
(§4)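 Murine L1210 leukemia cells in log-phase suspension (RPMI-1640, 10% NuSerum, 2% HEPES-MOPS, 1 mM aminoguanidine, 37 °C, 5% CO2) exposed to analogue for 48 h. Cells washed twice in cold RPMI-1640, extracted with 0.6 N perchloric acid, and polyamines quantified by HPLC. Spermine is reported as % of untreated control.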

The subject of test [19] is L1210. The test can be described thus: Compound was evaluated for its impact on spermidine levels after 48 hr at concentration 150 uM. It is filed as functional, Mus musculus. An outline of the steps: as §1
Test [20] has as its system L1210. The test can be described thus: Compound was evaluated for its impact on spermidine levels after 48 hr at concentration 30 uM. It is filed as functional, Mus musculus. In a few lines:
as §1

The test system of test [21] is L1210. The test can be described thus: Compound was evaluated for its impact on spermine levels after 48 hr at concentration 150 uM. The class given is functional, Mus musculus. In a few lines:
as §4

Test [22] concerns L1210. The test can be described thus: Compound was evaluated for its impact on putrescine (Put) levels after 48 hr at concentration 30 uM. The class given is functional, Mus musculus. In a few lines: as §1
Test [23] deals with L1210. The test can be described thus: Compound level in L1210 cells after 48 hours of incubation at initial concentration of 150 uM is expressed as nmol/10e6 cells. It is filed as functional, Mus musculus. An outline of the steps:
as §3

Test [24] concerns L1210. Put plainly: Compound was evaluated for its impact on putrescine (Put) levels after 48 hr at concentration 150 uM. It is filed as functional, Mus musculus. In a few lines:
as §1

On to `CC(C)NCCCNCCCNCCCNC(C)C`, for which the Polyamine with L1210 [1] amounted to 53%; in the test on L1210 [2] it was 26%; in the test on L1210 [3], 12%; with L1210 [4], 64%; with L1210 [5], 0%; in the test on L1210 [7], 10%. Besides, the Ki (commonly the dissociation constant of the complex between target and ligand, obtained from inhibition or displacement) in the test on L1210 [6] worked out at 40000 nM. Further, the IC50 (as a rule, the concentration at which inhibition is half-maximal) with L1210 [8] is greater than 100000 nM; in the test on L1210 [9] it was 1200 nM. The Activity in [10] worked out at 100%; in [11] it was 100%; in test [12] it was 180%.

As for `CCNCCCNCCCNCCCN`, the Activity with L1210 [13] amounted to 1.72; in the test with L1210 [15], 1.69; in test [10], 5%; in test [11], 33%; in test [12], 410%. The Polyamine in the test with L1210 [1] is recorded as 11%; in the test with L1210 [2] it was 5%; with L1210 [3], 2%; in the test with L1210 [14] it was 11%; with L1210 [5], 0%; in the test with L1210 [7], 0%. The compound further displayed an inhibition constant Ki in the test on L1210 [6] of 7700 nM. Also, the IC50 in the test with L1210 [8] was greater than 100000 nM; in the test on L1210 [9] it was 2500 nM.

For the compound `CNCCCNCCCCNCCCNC`, the Activity with L1210 [13] was 1.24; in the test with L1210 [15], 1.26; in test [10] it was 3%; in test [11], 40%; in test [12], 300%. Also, the Polyamine stood at 0% in the test on L1210 [2]; 0% with L1210 [3]; 24% in the test on L1210 [16]; 21% with L1210 [14]; 0% with L1210 [5]; 0% with L1210 [7]. Moreover, in the test on L1210 [6], affinity was put at a Ki of 1100 nM. Also, the IC50 in the test on L1210 [8] was greater than 100000 nM.

Take `CCNCCCNCCCCNCCCNCC` [BIS(ETHYL)SPERMINE]: the Activity is 0.4 in the test with L1210 [17]; 1.13 in the test on L1210 [23]; 3% in test [10]; 28% in test [11]; 460% in test [12]. For the same compound, the Polyamine is recorded as 12% in the test with L1210 [18]; 0% in the test on L1210 [19]; 0% with L1210 [20]; 14% in the test on L1210 [21]; 0% in the test with L1210 [22]; 0% in the test with L1210 [24]. This compound also returned an inhibition constant Ki in the test on L1210 [6] of 1600 nM. Moreover, the IC50 is 30000 nM with L1210 [8] and 180 nM in the test with L1210 [9].

The values above are taken from ChEMBL document CHEMBL1127367, “Antiproliferative properties of polyamine analogues: a structure-activity study” (J Med Chem, 1994).
